Activity calls are given as the source filed them. No cut-off for these calls is given here.
How the values were obtained:
Blood [1] = test: Induction of total haemolysis in Albino mouse blood infected with Trypanosoma cruzi Y at 2.5 mM; assay type: functional, tissue-based
How it was run: (§1)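 Erythrocyte lysis was scored in the in vitro trypomastigote tubes as partial or total haemolysis. Infected blood (0.2 mL) was mixed with compound in 1% DMSO plus TCM199 at final 0.31, 0.63, 1.25, 2.50 and 5.0 mM. Tubes were incubated 24 h at 4C and examined microscopically.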

Trypanosoma cruzi [2] = test: Trypanocidal activity against Trypanosoma cruzi Y blood stream trypomastigotes assessed as parasite lysis at 2.50 mM relative to control; assay type: functional
How it was run: (§2)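 Infected blood with Y-strain bloodstream trypomastigotes was exposed to compound in 1% DMSO plus TCM199 at final 0.31–5.0 mM. Tubes were incubated 24 h at 4C. An aliquot was examined microscopically and parasites counted. Activity was calculated as percent parasite reduction versus negative control (1% DMSO + TCM199). DMSO and gentian violet control tubes were run in parallel.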

Trypanosoma cruzi [3] = test: Trypanocidal activity against Trypanosoma cruzi Y blood stream trypomastigotes assessed as parasite lysis at 0.63 mM relative to control; assay type: functional; how it was run: as §2
Trypanosoma cruzi [4] = test: Trypanocidal activity against Trypanosoma cruzi Y blood stream trypomastigotes assessed as parasite lysis at 0.31 mM relative to control; assay type: functional; how it was run: as §2
Blood [5] = test: Induction of total haemolysis in Albino mouse blood infected with Trypanosoma cruzi Y at 5 mM; assay type: functional, tissue-based; how it was run: as §1
Blood [6] = test: Induction of total haemolysis in Albino mouse blood infected with Trypanosoma cruzi Y at 1.25 mM; assay type: functional, tissue-based; how it was run: as §1
Trypanosoma cruzi [7] = test: Trypanocidal activity against Trypanosoma cruzi Y blood stream trypomastigotes assessed as parasite lysis at 1.25 mM relative to control; assay type: functional; how it was run: as §2
Trypanosoma cruzi [8] = test: Trypanocidal activity against blood stream Trypanosoma cruzi Y trypomastigotes assessed as parasite lysis at 5 mM relative to control; assay type: functional; how it was run: as §2
Trypanosoma cruzi [9] = test: Trypanocidal activity in Swiss albino mouse inoculated with Trypanosoma cruzi Y blood trypomastigotes assessed as parasitaemia reduction administered after 7th day of inoculation at 250 mg/kg, po after 6 hrs relative to control; assay type: functional; parameters: scale not given: the % may be the effect or the level left
How it was run: (§3)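 Male Swiss albino mice (18–20 g, 30 days old) were infected ip with 5×10^4 Y-strain blood trypomastigotes. At peak parasitaemia (day 7), a single oral 250 mg/kg dose in DMSO 0.1 mL plus LIT 0.9 mL was given. Circulating parasites were counted microscopically before and 4 and 6 h after dosing. Percent reduction was taken versus pre-treatment count, with three mice per group, mean ± SD, and Split-Plot test.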

Trypanosoma cruzi [10] = test: Trypanocidal activity in Swiss albino mouse inoculated with Trypanosoma cruzi Y blood trypomastigotes assessed as parasitaemia reduction administered after 7th day of inoculation at 250 mg/kg, po after 4 hrs relative to control; assay type: functional; parameters: scale not given: the % may be the effect or the level left; how it was run: as §3

| Structure (SMILES) | Activity (Blood [1]) | Activity (Trypanosoma cruzi [2]) | Activity (Trypanosoma cruzi [3]) | Activity (Trypanosoma cruzi [4]) | Activity (Blood [5]) | Activity (Blood [6]) | Activity (Trypanosoma cruzi [7]) | Activity (Trypanosoma cruzi [8]) | Activity (Trypanosoma cruzi [9]) | Activity (Trypanosoma cruzi [10]) |
| --- | --- | --- | --- | --- | --- | --- | --- | --- | --- | --- |
| C=C1C[C@@]23CC[C@H]4[C@@](C)(CCC[C@@]4(C)C(=O)O)[C@@H]2CC[C@@H]1C3 [KAURENOIC ACID] | Active | 100% | 90% | 0% | Active | Active | 100% | 100% | – | – |
| O=C(Cn1ccnc1[N+](=O)[O-])NCc1ccccc1 [BENZNIDAZOLE] | – | – | – | – | – | – | – | – | 92.6% | 91.7% |
| C=C1C[C@@]23CCC4[C@](C)(CO[C@@H]5O[C@@H](CO)[C@H](O)[C@@H](O)[C@@H]5OC(C)=O)CCC[C@@]4(C)C2CC[C@@H]1C3 (stereo partly specified) | – | 0% | – | – | – | – | 0% | 56% | – | – |
| CN(C)c1ccc(C(=C2C=CC(=[N+](C)C)C=C2)c2ccc(N(C)C)cc2)cc1.[Cl-] [GENTIAN VIOLET] | – | 100% | 100% | 67% | – | – | 100% | – | – | – |
| COC(=O)[C@]1(C)CCC[C@@]2(C)C3CC[C@@H]4C[C@@]3(CCC21)C[C@@H]4CO (stereo partly specified) | – | 100% | 94% | 45% | – | – | – | 100% | – | – |
| C=C1C[C@@]23CC[C@@H]4[C@](C)(CO)CCC[C@@]4(C)[C@@H]2CC[C@H]1C3 | – | 72% | – | – | – | – | 66% | 100% | – | – |
| C=C1C[C@@]23CCC4[C@@](C)(CCC[C@@]4(C)C(=O)OC)C2CC[C@@H]1C3 (stereo partly specified) | – | 100% | 48% | 45% | – | – | 88% | 100% | 51.5% | 56.5% |

From ChEMBL document CHEMBL1144512, “Synthesis and trypanocidal activity of ent-kaurane glycosides” (2007)
